The results in this text go back to ChEMBL document CHEMBL1122426, “Radioiodine-labeled N,N-dimethyl-N'-(2-hydroxy-3-alkyl-5-iodobenzyl)-1,3-propanediamines for brain perfusion imaging” (J Med Chem, 1983).

The structures appear in SMILES notation.

The species entered for data set [1] is Rattus norvegicus. Briefly: Effect of specific activity of compound on biodistribution in rats brain 1 hr after injection at the dose of 6.25 mg value expressed in average % dose per organ; value may range from 1.95 to 2.70. Format: ADME, organism-based. The settings on record: in vivo. The method in brief:
(§1)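 Rats received an intravenous injection of the I-125 labeled diamine with added unlabeled carrier (6.25, 2.5, 0.25 or 0.025 mg per dose). At 1 h, organs were counted. Percent dose per organ came from comparing tissue radioactivity with diluted aliquots of the injected dose. Values are the average and range of 3 rats. Brain/blood ratio was taken from % dose per gram, calculated using mean organ weights (brain 1.65 g; blood 18 g).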

The species entered for data set [2] is Rattus norvegicus. Briefly: Effect of specific activity of compound on biodistribution in rats muscle 1 hr after injection at the dose of 2.5 mg value expressed in average % dose per organ; value may range from 12.7 to 18.3. Format: ADME, organism-based, Muscle tissue. The following applies: in vivo. The method in brief:
as §1

The species named for data set [3] is Rattus norvegicus. Briefly: Effect of specific activity of compound on biodistribution in rats heart after injection at the dose of 0.025 mg value expressed in average % dose per organ; value may range from 0.98 to 1.02. The settings on record: in vivo. The format is ADME, organism-based. The gist of the method:
as §1

Data set [4] is described as follows: Biodistribution of [125I]- compound in a monkey spleen. 1 hr after intravenous injection. the value expressed in%dose/organ. The settings on record: simiiformes, in vivo.
For data set [5], the species on record is Rattus norvegicus. The experiment in a line: Effect of specific activity of compound on biodistribution in rats muscle after injection at the dose of 0.025 mg value expressed in average % dose per organ; value may range from 11.6 to 12.9. The following applies: in vivo. The format is ADME, organism-based, Muscle tissue. The gist of the method: as §1
Data set [6] is filed under the species Rattus norvegicus. Briefly: Effect of specific activity of compound on biodistribution in rats heart 1 hr after injection at the dose of 2.5 mg value expressed in average % dose per organ; value may range from 0.34 to 0.42. The format is ADME, organism-based. The settings on record: in vivo. The method in brief:
as §1

The species named for data set [7] is Rattus norvegicus. Briefly: Effect of specific activity of compound on biodistribution in rats liver after injection at the dose of 0.025 mg value expressed in average % dose per organ; value may range from 6.23 to 7.26. Format: ADME, organism-based. The following applies: in vivo. The gist of the method: as §1
Data set [8] can be described thus: Biodistribution of [125I]- compound in a monkey blood. 1 hr after intravenous injection. the value expressed in %dose/gram. The settings on record: simiiformes, in vivo.
Data set [9] is described as follows: Biodistribution of [125I]- compound in a monkey muscle. 1 hr after intravenous injection. the value expressed in%dose/organ. The settings on record: simiiformes, in vivo.
The test system of data set [10] is Rattus norvegicus. The experiment in a line: Biodistribution of I-125 labeled compound in rat blood, 2 min after intravenous injection. value expressed in average % dose per organ; value may range from 2.42 to 2.84. The following applies: in vivo. Format: ADME, organism-based.

For the compound `Cc1cc(I)cc(CNCCCN(C)C)c1O`, the “Average dose per organ” value in the data set listed under Rattus norvegicus [1] was found to be 2.38%; in the data set filed under Rattus norvegicus [2], 16.2%; in the data set filed under Rattus norvegicus [3] it was 1%; in the data set filed under Rattus norvegicus [5], 12.2%; in the data set listed under Rattus norvegicus [6] it was 0.38%; in the data set filed under Rattus norvegicus [7] it was 6.74%. Further, the “Average dose per organ” value in the data set with Rattus norvegicus [10] is reported as 2.63%. In addition, the values for the Dose per organ in data set [4] and in data set [9] were 2.39% and 17.3%, respectively. In data set [8], the Dose/g was 0.002%.
